IDH1 mut inh: blocks human IDH1 R132H reductase activity. O75874. diaphorase/resazurin fluorescence, 60 min. inhibition, % at 10 µM. actives 0.18% (n = 70,000); in the data active = inhibition above about 34%; inconclusive = no clear call, values can overlap the other calls; inactive = below about 11%;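 also: 0% = DMSO and 100% = no enzyme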
GASC1 inh: blocks human GASC-1 (KDM4C) demethylase activity. AID 720574. inhibition, % at 12.5 µM. Q9H3R0. actives 0.15% (n = 96,000). GST-KDM4C 2-372, H3K9me3 peptide, LANCE TR-FRET;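 active = mean replicate inhibition above about 25%, with at least 55% of replicates also reaching it, limit read from the data, passing the limit was not always enough; inconclusive = only one of those two conditions met; inactive = neither condition met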
Target sequence (Q9H3R0 2-372 limits assumed): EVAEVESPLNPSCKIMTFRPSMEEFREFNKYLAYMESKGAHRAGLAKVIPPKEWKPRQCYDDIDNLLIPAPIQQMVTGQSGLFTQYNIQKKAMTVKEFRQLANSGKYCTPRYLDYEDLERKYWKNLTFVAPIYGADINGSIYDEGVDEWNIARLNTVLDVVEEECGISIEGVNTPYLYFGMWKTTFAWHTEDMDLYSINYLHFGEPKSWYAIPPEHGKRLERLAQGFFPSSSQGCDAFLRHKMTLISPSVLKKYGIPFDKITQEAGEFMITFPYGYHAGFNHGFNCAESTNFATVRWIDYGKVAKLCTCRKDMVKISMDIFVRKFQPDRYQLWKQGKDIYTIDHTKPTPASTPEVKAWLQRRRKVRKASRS
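System: N-terminal GST-fused human GASC-1 (KDM4C) fragment, residues 2-372 / Amount: 10 nM GST-KDM4C in enzyme reaction / Also added: H3K9me3 peptide with Fe(II)/2OG / Times: 30 min demethylation and 1 h detection at room temperature / Signal: LANCE TR-FRET / Read-out basis: Fall in 671/618 emission ratio as inhibition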
T cruzi growth-1: inhibitors of T. cruzi proliferation | T. cruzi beta-gal in NIH3T3, GalScreen luminescence, 90 h | actives 5.9% (n = 77,000) | inhibition, % at 8.34 µM;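 active = mean inhibition above about 93%, with at least 55% of replicates each passing it, limit read from the data, passing the limit was not always enough; inconclusive = only one of those two conditions holds; inactive = neither condition holds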
T cruzi growth-2: inhibitors of T. cruzi proliferation. T. cruzi beta-gal in NIH3T3, GalScreen luminescence, 90 h. inhibition, % at 8.35 µM. actives 72% (n = 5,600). shares compounds with T cruzi growth-1;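 active = mean replicate inhibition above about 95% and at least 55% of replicates individually reaching it, limit read from the data; inconclusive = only one of the two criteria is met; inactive = neither criterion is met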
T cruzi growth-3: Trypanosoma cruzi proliferation inhibition. AID 651740. T. cruzi beta-gal in NIH3T3, GalScreen luminescence, 90 h. inhibition, % at 2.09 µM. shares compounds with T cruzi growth-1. actives 21% (n = 5,600);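 active = mean inhibition above about 95%, with at least 55% of replicates also reaching it, limit read from the data; inconclusive = meets just one of the two conditions; inactive = meets neither condition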;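 also: plate controls were neutral control median for no effect and positive control median for full effect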
3T3 cytotox: kills mouse NIH/3T3 fibroblasts | shares compounds with T cruzi growth-1 | NIH/3T3 viability, CellTiter-Glo ATP luminescence, 90 h | cytotoxicity (signal decrease), % at 8.35 µM | actives 14% (n = 5,600);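 active = mean signal decrease across replicates above about 35% based on untreated-well scatter, with enough replicates individually passing, limit read from the data; inconclusive = no rule stated though some were filed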;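 also: 0% = median of neutral control wells and 100% = median of positive control wells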
NIH3T3 tox 2: cytotoxicity in mouse NIH/3T3 fibroblasts. shares compounds with T cruzi growth-1. NIH/3T3 viability, CellTiter-Glo ATP luminescence, 90 h. inhibition, % at 24.9 µM. actives 56% (n = 5,600);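 active = mean loss of cell viability signal at or above a set limit, and enough replicates individually reaching it; inconclusive = meets only the mean limit or only the replicate share; inactive = meets neither condition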;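 also: 0% = median of neutral control wells and 100% = median of positive control wells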
Starred values were filed as active, the others as inactive; u = inconclusive; x = not tested or not shown. This is one part of a sample in which hits are shown more often than they occur.

SMILES	IDH1 mut inh	GASC1 inh	T cruzi growth-1	T cruzi growth-2	T cruzi growth-3	3T3 cytotox	NIH3T3 tox 2
C[C@H](CO)N1C[C@H](C)[C@H](CN(C)Cc2ccccc2)Oc2ncc(C#Cc3cccnc3)cc2C1=O	0	-1	101*	70	15	15	33
O=S(=O)(c1ccccc1F)N1CCCCN2[C@H](C1)[C@@H](c1ccc(-c3ccccc3)cc1)[C@@H]2CO	x	x	69	x	x	x	x
C[C@@H]1CN([C@H](C)CO)C(=O)c2cc(NC(=O)Nc3ccc(F)cc3)ccc2O[C@@H](C)CCCCO[C@H]1CN(C)S(=O)(=O)c1ccc(F)cc1	x	1	97	x	x	x	x
CCN1[C@@H]2Cn3c(ccc(-c4ccccc4F)c3=O)[C@H]1[C@@H](C(=O)N1CCOCC1)[C@@H]2CO	x	0	6	x	x	x	x
CO[C@@H]1CN(C)C(=O)c2cc(NC(=O)C3CC3)ccc2OC[C@H](C)N(Cc2cccc(F)c2)C[C@H]1C	0	2	99*	u	38	-2	0
C[C@@H]1CN([C@@H](C)CO)C(=O)c2cccc(NC(=O)Nc3ccc(F)cc3)c2O[C@H]1CN(C)C(=O)Nc1ccccc1	x	7	-27	x	x	x	x
C[C@H]1CN([C@@H](C)CO)C(=O)c2cccc(N(C)C)c2O[C@H]1CN(C)Cc1ccncc1	1	0	-12	x	x	x	x
C[C@H](CO)N1C[C@H](C)[C@@H](CN(C)C(=O)C2CCCCC2)Oc2ncc(C#CCc3ccccc3)cc2C1=O	5	1	u	94	-19	17	106*
O=C(Nc1cccc(F)c1)N1CC(=O)N2[C@H](C1)[C@H](c1ccc(C#CC3CC3)cc1)[C@@H]2CO	x	2	x	x	x	x	x
C[C@H]1CN([C@@H](C)CO)S(=O)(=O)c2ccc(-c3ccccc3F)cc2O[C@@H]1CN(C)S(C)(=O)=O	-2	x	-48	x	x	x	x
C[C@H](CO)N1C[C@H](C)[C@H](CN(C)CC2CC2)OCc2cn(nn2)CCCC1=O	1	-1	-33	x	x	x	x
CCCNC(=O)C[C@@H]1CC[C@@H]2[C@@H](COc3ccc(NC(=O)COC)cc3C(=O)N2C)O1	x	2	34	x	x	x	x
C[C@@H]1CN([C@@H](C)CO)S(=O)(=O)c2ccc(C3=CCCC3)cc2O[C@H]1CN(C)C(=O)Cc1ccncc1	x	-1	98*	80	15	-7	23
Cc1ccc(S(=O)(=O)N(C)C[C@@H]2Oc3ncc(C#Cc4cccc(F)c4)cc3C(=O)N([C@H](C)CO)C[C@@H]2C)cc1	3	-5	121*	99*	51	u	52*
COc1ccccc1-c1cnc2c(c1)C(=O)N([C@H](C)CO)C[C@@H](C)[C@@H](CN(C)C(=O)c1ccncc1)O2	-1	1	66	x	x	x	x
C/C=C/c1ccc([C@H]2[C@@H](CO)N3CCCCN(S(=O)(=O)c4ccccc4)C[C@@H]23)cc1	x	0	102*	100*	-16	4	2
N#C[C@H]1N[C@@H](CO)[C@H]1c1ccc(C#Cc2ccccc2F)cc1	x	0	100*	103*	109*	-14	8
O=C(CN1CCOCC1)N1CCCCN2[C@@H](CO)[C@@H](c3ccc(-c4ccccc4)cc3)[C@@H]2C1	x	-1	91*	75	-15	-5	12
C[C@@H]1CCCCO[C@@H](CN(C)C(=O)c2ccccc2)[C@@H](C)CN([C@@H](C)CO)C(=O)c2cc(NC(=O)Nc3cccc4ccccc34)ccc2O1	x	4	22	x	x	x	x
C[C@H](CO)N1C[C@H](C)[C@H](CN(C)Cc2ccccc2F)Oc2ncc(/C=C/c3ccccc3)cc2C1=O	-2	-2	95*	107*	77	17	60*
O=C1CN(Cc2ccccc2)C[C@H]2[C@@H](c3ccc(Br)cc3)[C@H](CO)N12	x	10	x	x	x	x	x
CCOc1ccc(NC(=O)Cn2cc(C(=O)c3cccs3)c3ccccc32)cc1	0	x	x	x	x	x	x
C[C@@H]1CCCCO[C@H](CN(C)Cc2ccc(C(F)(F)F)cc2)[C@H](C)CN([C@H](C)CO)C(=O)c2cc(NC(=O)Nc3ccc(C(F)(F)F)cc3)ccc2O1	x	7	80	x	x	x	x
C[C@@H]1CN([C@@H](C)CO)C(=O)Cc2cc(NC(=O)CCN3CCOCC3)ccc2O[C@@H]1CN(C)Cc1ccc(C(F)(F)F)cc1	3	1	12	x	x	x	x
C[C@H]1CN([C@@H](C)CO)S(=O)(=O)c2ccc(-c3ccncc3)cc2O[C@@H]1CN(C)S(=O)(=O)c1ccccc1F	-2	-2	x	x	x	x	x
SMILES	IDH1 mut inh	GASC1 inh	T cruzi growth-1	T cruzi growth-2	T cruzi growth-3	3T3 cytotox	NIH3T3 tox 2
C[C@H](CO)N1C[C@H](C)[C@H](CN(C)C(=O)Nc2ccc(F)cc2)OCCCC[C@H](C)Oc2ccc(NC(=O)Nc3ccccc3)cc2C1=O	-3	0	123*	107*	50	6	1
C[C@@H]1CN([C@H](C)CO)C(=O)Cc2cc(NC(=O)C3CCCCC3)ccc2O[C@@H]1CN(C)C(=O)Nc1ccccc1	x	0	5	x	x	x	x
COc1ccc(S(=O)(=O)Nc2ccc3c(c2)C(=O)N([C@H](C)CO)C[C@H](C)[C@H](CN(C)C)OCCCC[C@@H](C)O3)cc1	1	7	42	x	x	x	x
CCC(=O)N1CC[C@@H]2[C@H]1c1cc(-c3ccc(C#N)cc3)ccc1N(C)[C@H]2CO	x	-1	81	x	x	x	x
CCC(=O)N[C@@H]1C=C[C@H](CC(=O)NCC2CC2)O[C@H]1CO	x	0	x	x	x	x	x
C[C@H]1CN([C@@H](C)CO)C(=O)c2cc(-c3cncnc3)cnc2O[C@@H]1CN(C)C(=O)Cc1ccccc1	-1	0	x	x	x	x	x
COc1cccc(S(=O)(=O)N2C[C@@H]3N[C@H](C2)C3c2ccc(-c3ccccc3OC)cc2)c1 (some centres undefined)	x	-2	x	x	x	x	x
COc1ccc(CN(CCN(C)C)c2ncccn2)cc1	1	x	x	x	x	x	x
C[C@H](CO)N1C[C@H](C)[C@@H](CN(C)CC2CCCCC2)OCCCC[C@H](C)Oc2ccc(NC(=O)c3ccncc3)cc2C1=O	x	0	84	x	x	x	x
CCn1c(SCC(=O)N2CCc3ccccc32)nnc1-c1ccccc1O	0	x	x	x	x	x	x
N#CC(C#N)=C(N)/C(C#N)=C/c1ccc2[nH]ccc2c1	0	x	x	x	x	x	x
N#Cc1cccc(-c2ccc([C@H]3[C@@H](CO)N4CCCCN(C(=O)Nc5cccc(F)c5)C[C@H]34)cc2)c1	x	-2	81	x	x	x	x

Screening data (PubChem BioAssay)
